Test results as given in ChEMBL document CHEMBL1139934, “Synthesis and biological activity of imidazopyridine anticoccidial agents: part I” (Eur J Med Chem, 2007).

Experiments:
Eimeria acervulina [1] = test: Anticococcidal activity against Eimeria acervulina in Chick assessed as reduction in oocyte at 12.5 ppm relative to control; type: functional; parameters: scale not given: the % may be the effect or the level left
How it was run: (§1)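 Expanded Mini-Assay Coccidiosis (ExMAC) in chickens infected with E. tenella, E. acervulina, E. mitis and E. maxima. Compound given in the feed at the stated ppm. Efficacy for each species is scored 0 to 4 from the percent oocyst reduction relative to an untreated control. Where a compound was tested more than once, all values are reported.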

Eimeria maxima [2] = test: Anticococcidal activity against Eimeria maxima in Chick assessed as reduction in oocyte at 6.25 ppm relative to control; type: functional; parameters: scale not given: the % may be the effect or the level left; how it was run: as §1
Eimeria tenella [3] = test: Anticococcidal activity against Eimeria tenella in Chick assessed as reduction in oocyte at 12.5 ppm relative to control; type: functional; parameters: scale not given: the % may be the effect or the level left; how it was run: as §1
Eimeria tenella [4] = test: Anticococcidal activity against Eimeria tenella in Chick assessed as reduction in oocyte at 6.25 ppm relative to control; type: functional; parameters: scale not given: the % may be the effect or the level left; how it was run: as §1
[5] = biological target: cGMP-dependent protein kinase (Eimeria tenella, UniProt Q8MMZ8); test: Inhibition of Eimeria tenella cGMP-dependent protein kinase by Ten_K assay
How it was run: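 Ten_K (Tenella Kinase) assay measuring inhibition of E. tenella PKG enzyme activity. Result expressed as the concentration giving 50% inhibition (IC50, nM). Where a compound was tested more than once, all values are reported.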

Eimeria maxima [6] = test: Anticococcidal activity against Eimeria maxima in Chick assessed as reduction in oocyte at 12.5 ppm relative to control; type: functional; parameters: scale not given: the % may be the effect or the level left; how it was run: as §1
Eimeria mitis [7] = test: Anticococcidal activity against Eimeria mitis in Chick assessed as reduction in oocyte at 12.5 ppm relative to control; type: functional; parameters: scale not given: the % may be the effect or the level left; how it was run: as §1
Eimeria acervulina [8] = test: Anticococcidal activity against Eimeria acervulina in Chick assessed as reduction in oocyte at 6.25 ppm relative to control; type: functional; parameters: scale not given: the % may be the effect or the level left; how it was run: as §1
Eimeria mitis [9] = test: Anticococcidal activity against Eimeria mitis in Chick assessed as reduction in oocyte at 6.25 ppm relative to control; type: functional; parameters: scale not given: the % may be the effect or the level left; how it was run: as §1
Eimeria maxima [10] = test: Anticococcidal activity against Eimeria maxima in Chick assessed as reduction in oocyte at 25 ppm relative to control; type: functional; parameters: scale not given: the % may be the effect or the level left; how it was run: as §1
Eimeria mitis [11] = test: Anticococcidal activity against Eimeria mitis in Chick assessed as reduction in oocyte at 25 ppm relative to control; type: functional; parameters: scale not given: the % may be the effect or the level left; how it was run: as §1
Eimeria acervulina [12] = test: Anticococcidal activity against Eimeria acervulina in Chick assessed as reduction in oocyte at 25 ppm relative to control; type: functional; parameters: scale not given: the % may be the effect or the level left; how it was run: as §1
Eimeria tenella [13] = test: Anticococcidal activity against Eimeria tenella in Chick assessed as reduction in oocyte at 25 ppm relative to control; type: functional; parameters: scale not given: the % may be the effect or the level left; how it was run: as §1

Chain of cGMP-dependent protein kinase (Q8MMZ8 whole entry): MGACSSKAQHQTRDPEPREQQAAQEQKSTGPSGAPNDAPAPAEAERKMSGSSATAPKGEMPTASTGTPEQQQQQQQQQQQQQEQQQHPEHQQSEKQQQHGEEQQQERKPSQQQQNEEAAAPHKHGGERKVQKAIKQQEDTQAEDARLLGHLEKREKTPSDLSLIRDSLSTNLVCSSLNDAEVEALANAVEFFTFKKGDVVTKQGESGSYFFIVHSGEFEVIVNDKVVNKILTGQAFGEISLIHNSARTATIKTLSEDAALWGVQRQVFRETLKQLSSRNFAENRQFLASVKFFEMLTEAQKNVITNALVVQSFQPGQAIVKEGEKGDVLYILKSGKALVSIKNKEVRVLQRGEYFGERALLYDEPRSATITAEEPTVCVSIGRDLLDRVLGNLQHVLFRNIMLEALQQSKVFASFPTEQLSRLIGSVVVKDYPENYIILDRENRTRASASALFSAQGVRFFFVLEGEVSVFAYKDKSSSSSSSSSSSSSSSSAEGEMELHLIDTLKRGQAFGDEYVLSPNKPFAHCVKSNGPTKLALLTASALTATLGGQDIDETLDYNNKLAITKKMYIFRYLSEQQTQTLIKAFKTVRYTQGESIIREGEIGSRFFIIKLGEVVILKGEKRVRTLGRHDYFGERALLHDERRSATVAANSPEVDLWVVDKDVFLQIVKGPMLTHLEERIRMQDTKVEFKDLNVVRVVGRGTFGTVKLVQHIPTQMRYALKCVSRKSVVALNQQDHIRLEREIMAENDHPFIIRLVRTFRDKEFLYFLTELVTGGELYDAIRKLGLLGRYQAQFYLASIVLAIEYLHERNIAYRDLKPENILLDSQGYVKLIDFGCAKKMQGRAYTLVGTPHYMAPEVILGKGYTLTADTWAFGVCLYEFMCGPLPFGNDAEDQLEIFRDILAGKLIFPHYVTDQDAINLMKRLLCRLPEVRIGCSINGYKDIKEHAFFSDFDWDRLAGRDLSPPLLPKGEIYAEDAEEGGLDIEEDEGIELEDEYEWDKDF

Compound | Activity (Eimeria acervulina [1]) | Activity (Eimeria maxima [2]) | Activity (Eimeria tenella [3]) | Activity (Eimeria tenella [4]) | IC50 [5] | Activity (Eimeria maxima [6]) | Activity (Eimeria mitis [7]) | Activity (Eimeria acervulina [8]) | Activity (Eimeria mitis [9]) | Activity (Eimeria maxima [10]) | Activity (Eimeria mitis [11]) | Activity (Eimeria acervulina [12]) | Activity (Eimeria tenella [13])
CCCC(=O)Nc1nccc(-c2c(-c3ccc(F)cc3)nc3cc(CN(C)C)ccn23)n1 | 80% | 80% | 80% | <50% | 0.63 nM | 80% | 80% | <50% | <50% | – | – | – | –
CN(C)Cc1ccn2c(-c3ccnc(NCc4cccc(Cl)c4)n3)c(-c3ccc(F)cc3)nc2c1 | – | – | – | – | 0.18 nM | – | – | – | – | 80% | <50% | <50% | <50%
CN(C)Cc1ccn2c(-c3ccnc(NC(=O)NC(C)(C)C)n3)c(-c3ccc(F)cc3)nc2c1 | 80% | – | 80% | – | 4.39 nM | 80% | 80% | – | – | – | – | – | –
CCCNc1nccc(-c2c(-c3ccc(F)cc3)nc3cc(CN(C)C)ccn23)n1 | 80% | – | 80% | – | – | 80% | 80% | – | – | – | – | – | –
CN(C)Cc1ccn2c(-c3ccnc(NCc4cc(F)cc(F)c4)n3)c(-c3ccc(F)cc3)nc2c1 | <50% | – | <50% | – | 0.11 nM | <50% | <50% | – | – | 80% | <50% | 80% | 80%
CN(C)Cc1ccn2c(-c3nc(N)ncc3Br)c(-c3ccc(F)cc3)nc2c1 | – | – | – | – | 5.8 nM | – | – | – | – | 50% | <50% | <50% | 50%
CN(C)Cc1ccn2c(-c3ccnc(NCc4ccc(F)c(F)c4)n3)c(-c3ccc(F)cc3)nc2c1 | – | – | – | – | 0.06 nM | – | – | – | – | <50% | <50% | <50% | <50%
CN(C)Cc1ccn2c(-c3ccnc(NS(=O)(=O)c4ccccc4)n3)c(-c3ccc(F)cc3)nc2c1 | – | – | – | – | 0.25 nM | – | – | – | – | <50% | <50% | <50% | <50%
CN(C)Cc1ccn2c(-c3ccnc(N)n3)c(-c3ccc(F)cc3F)nc2c1 | 100% | – | 100% | 80% | 0.1 nM | – | 80% | 100% | 50% | – | 80% | 100% | 80%
Cc1cccc(CNc2nccc(-c3c(-c4ccc(F)cc4)nc4cc(CN(C)C)ccn34)n2)c1 | – | – | – | – | 0.083 nM | – | – | – | – | <50% | <50% | <50% | 80%
CN(C)Cc1ccn2c(-c3ccnc(NC(=O)C4CCCC4)n3)c(-c3ccc(F)cc3)nc2c1 | <50% | – | 80% | < 50% | 0.21 nM | – | 80% | <50% | <50% | – | 80% | 80% | 80%
CCCCCCNc1nccc(-c2c(-c3ccc(F)cc3)nc3cc(CN(C)C)ccn23)n1 | – | – | – | – | 0.13 nM | – | – | – | – | <50% | <50% | <50% | 80%
CN(C)Cc1ccn2c(-c3ccnc(NCc4cccc(F)c4F)n3)c(-c3ccc(F)cc3)nc2c1 | – | – | – | – | 0.12 nM | – | – | – | – | <50% | <50% | <50% | <50%
CN(C)Cc1ccn2c(-c3ccnc(NCc4ccccc4Cl)n3)c(-c3ccc(F)cc3)nc2c1 | – | – | – | – | 0.056 nM | – | – | – | – | 80% | <50% | <50% | 50%
CN(C)Cc1ccn2c(-c3ccnc(N)n3)c(-c3ccc(Cl)cc3)nc2c1 | <50% | – | <50% | – | 0.41 nM | – | <50% | – | – | – | 50% | 50% | 80%
CN(C)Cc1ccn2c(-c3ccnc(N)n3)c(-c3ccc(F)c(Br)c3)nc2c1 | – | – | – | – | 0.16 nM | – | – | – | – | 80% | <50% | 80% | 80%

Compound | Activity (Eimeria acervulina [1]) | Activity (Eimeria maxima [2]) | Activity (Eimeria tenella [3]) | Activity (Eimeria tenella [4]) | IC50 [5] | Activity (Eimeria maxima [6]) | Activity (Eimeria mitis [7]) | Activity (Eimeria acervulina [8]) | Activity (Eimeria mitis [9]) | Activity (Eimeria maxima [10]) | Activity (Eimeria mitis [11]) | Activity (Eimeria acervulina [12]) | Activity (Eimeria tenella [13])
CCCCC(=O)Nc1nccc(-c2c(-c3ccc(F)cc3)nc3cc(CN(C)C)ccn23)n1 | 50% | 80% | 50% | < 50% | 0.25 nM | 80% | – | 80% | <50% | 80% | 80% | 80% | 80%
CCCCCNc1nccc(-c2c(-c3ccc(F)cc3)nc3cc(CN(C)C)ccn23)n1 | – | – | – | – | 0.1 nM | – | – | – | – | 80% | 50% | 80% | <50%
CN(C)Cc1ccn2c(-c3ccnc(NCc4ccc(F)cc4F)n3)c(-c3ccc(F)cc3)nc2c1 | – | – | – | – | 0.15 nM | – | – | – | – | 80% | <50% | <50% | <50%
CN(C)Cc1ccn2c(-c3ccnc(NCc4ccccc4F)n3)c(-c3ccc(F)cc3)nc2c1 | – | – | – | – | 0.087 nM | – | – | – | – | 80% | 80% | <50% | 80%
Cc1ccc(CNc2nccc(-c3c(-c4ccc(F)cc4)nc4cc(CN(C)C)ccn34)n2)cc1 | – | – | – | – | 0.121 nM | – | – | – | – | 80% | <50% | 50% | <50%
CN(C)Cc1ccn2c(-c3ccnc(NCc4ccc(F)cc4)n3)c(-c3ccc(F)cc3)nc2c1 | <50% | – | <50% | – | 0.066 nM | <50% | <50% | – | – | 80% | 80% | 80% | 80%
CN(C)Cc1ccn2c(-c3ccnc(NCc4ccc(Cl)cc4)n3)c(-c3ccc(F)cc3)nc2c1 | – | – | – | – | 0.24 nM | – | – | – | – | <50% | <50% | <50% | <50%
CCC(=O)Nc1nccc(-c2c(-c3ccc(F)cc3)nc3cc(CN(C)C)ccn23)n1 | <50% | – | 80% | <50% | 0.3 nM | 80% | <50% | <50% | <50% | 80% | 80% | 80% | 80%
COCCCNc1nccc(-c2c(-c3ccc(F)cc3)nc3cc(CN(C)C)ccn23)n1 | – | – | – | – | 0.25 nM | – | – | – | – | 50% | <50% | 80% | 80%
Cc1cc(-c2nc3cc(CN(C)C)ccn3c2-c2ccnc(N)n2)ccc1F | 80% | – | 80% | 80% | 0.23 nM | – | 80% | 80% | 80% | – | 80% | 80% | 80%
CN(C)Cc1ccn2c(-c3ccnc(NCc4cc(F)ccc4F)n3)c(-c3ccc(F)cc3)nc2c1 | – | – | – | – | 0.026 nM | – | – | – | – | 80% | <50% | <50% | <50%
Cc1ccccc1CNc1nccc(-c2c(-c3ccc(F)cc3)nc3cc(CN(C)C)ccn23)n1 | – | – | – | – | 0.08 nM | – | – | – | – | 50% | <50% | <50% | <50%
CN(C)Cc1ccn2c(-c3ccnc(Nc4ccccn4)n3)c(-c3ccc(F)cc3)nc2c1 | <50% | – | 80% | – | 0.4 nM | 50% | 80% | – | – | 80% | 80% | <50% | 80%
COC(=O)Nc1nccc(-c2c(-c3ccc(F)cc3)nc3cc(CN(C)C)ccn23)n1 | 80% | – | 80% | – | 0.45 nM | 80% | <50% | – | – | 80% | <50% | 80% | 80%
CN(C)Cc1ccn2c(-c3nc(N)ncc3C#N)c(-c3ccc(F)cc3)nc2c1 | – | – | – | – | 1.6 nM | – | – | – | – | <50% | <50% | <50% | <50%
CCNc1nccc(-c2c(-c3ccc(F)cc3)nc3cc(CN(C)C)ccn23)n1 | 80% | 80% | 80% | <50% | 0.23 nM | 80% | <50% | – | <50% | 80% | 80% | 80% | 80%
